How the values were obtained:
[1] = biological target: T1, Muscarinic acetylcholine receptor M1 (Rattus norvegicus, UniProt P08482); test: In vitro binding affinity against rat hippocampus M1 receptor using [3H]oxotremorine-M (Oxo-M) as radioligand; type: tissue-based
T1 sequence (P08482 whole entry): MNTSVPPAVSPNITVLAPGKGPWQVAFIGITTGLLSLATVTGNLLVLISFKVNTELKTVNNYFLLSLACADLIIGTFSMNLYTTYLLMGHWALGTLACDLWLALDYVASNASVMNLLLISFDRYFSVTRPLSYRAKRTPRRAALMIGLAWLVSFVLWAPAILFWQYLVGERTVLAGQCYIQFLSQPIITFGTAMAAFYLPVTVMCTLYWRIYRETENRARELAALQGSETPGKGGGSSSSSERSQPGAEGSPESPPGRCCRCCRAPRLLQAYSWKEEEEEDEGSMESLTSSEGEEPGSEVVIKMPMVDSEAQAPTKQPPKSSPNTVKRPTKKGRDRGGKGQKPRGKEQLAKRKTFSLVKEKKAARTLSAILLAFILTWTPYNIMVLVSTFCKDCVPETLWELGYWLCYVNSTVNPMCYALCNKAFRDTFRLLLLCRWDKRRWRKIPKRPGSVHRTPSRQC
Procedure, shortened: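 Male Sprague-Dawley rat hippocampal P2 membranes (10 mg tissue wet weight, about 0.1 mg protein) with 3 nM [3H]oxotremorine-M in 20 mM Tris-Cl pH 7.4, 1 mL, 15 min at 25 °C.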

Oryctolagus cuniculus [2] = species on record: Oryctolagus cuniculus; test: (§1) Efficacy at M1 receptor measured by the ability to inhibit the electrically stimulated twitch of the rabbit vas deferens; type: functional, organism-based
Procedure, shortened: (§2)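 Cumulative concentration-effect curves with additions at 20-min intervals in two tissues; read-out twitch height decrease; if inhibition ≥50%, curves repeated in at least six tissues.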

Oryctolagus cuniculus [3] = species on record: Oryctolagus cuniculus; test: as §1; type: functional; procedure, shortened: as §2
[4] = biological target: T1, Muscarinic acetylcholine receptor M1; test: In vitro binding affinity against rat hippocampus M1 receptor using [3H]pirenzepine (Pz) as radioligand; type: tissue-based
Procedure, shortened: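 Male Sprague-Dawley rat hippocampal P2 membranes (10 mg tissue wet weight, about 0.1 mg protein) with 1 nM [3H]pirenzepine in 20 mM Tris-Cl pH 7.4 containing 1 mM MnCl2, 1 mL, 60 min at 25 °C.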

[5] = biological target: T1, Muscarinic acetylcholine receptor M1; test: Displacement of [3H]oxotremorine-M (Oxo-M) from rat hippocampus muscarinic acetylcholine receptor M1; type: tissue-based
[6] = biological target: T1, Muscarinic acetylcholine receptor M1; test: Displacement of [3H]pirenzepine (Pz) from rat hippocampus muscarinic acetylcholine receptor M1; type: tissue-based

Compound	IC50 [1]	IC50 (Oryctolagus cuniculus [2])	IC50 [4]	Max (Oryctolagus cuniculus [3])	IC50 [5]	IC50 [6]
CCCCCCOc1nccnc1C1=CCCN(C)C1	20 nM	266 nM	17 nM	93%	–	–
CN1CCC=C(c2nccnc2Cl)C1	–	–	–	–	276 nM	> 1000 nM
CCCOc1nccnc1C1=CCCN(C)C1	58 nM	–	65 nM	4%	–	–
CCCOc1nsnc1C1=CCCN(C)C1	–	–	–	25%	–	–
CCCCCCNc1nsnc1C1=CCCN(C)C1	–	–	–	65%	–	–
CCCCCCOc1nonc1C1=CCCN(C)C1	–	–	–	47%	–	–

More lines, main results first:

IC50 [1]	IC50 (Oryctolagus cuniculus [2])	IC50 [4]	Compound	Max (Oryctolagus cuniculus [3])	IC50 [5]	IC50 [6]
17 nM	–	17 nM	CCCCOc1nccnc1C1=CCCN(C)C1	0%	–	–
44 nM	224 nM	28 nM	CCCCCCSc1nccnc1C1=CCCN(C)C1	62%	–	–
13 nM	–	10 nM	CCCCCSc1nccnc1C1=CCCN(C)C1	18%	–	–
850 nM	–	840 nM	COc1nccnc1C1=CCCN(C)C1	0%	–	–
19 nM	–	16 nM	CCCCCOc1nccnc1C1=CCCN(C)C1	29%	–	–
200 nM	–	175 nM	CCOc1nccnc1C1=CCCN(C)C1	14%	–	–

Source: ChEMBL document CHEMBL1126311, “Novel functional M1 selective muscarinic agonists. 2. Synthesis and structure-activity relationships of 3-pyrazinyl-1,2,5,6-tetrahydro-1-methylpyridines. Construction of a molecular model for the M1 pharmacophore” (J Med Chem, 1992)
